In ChEMBL document CHEMBL3044706, “Lignans and neolignans from Brassica fruticulosa: effects on seed germination and plant growth” (2003):
Activity calls are given as the source filed them. No cut-off for these calls is given here.

How the values were obtained:
Lactuca sativa [1] = experiment: Effect on root elongation in Lactuca sativa (lettuce) at 10^-4 to 10^-9 M after 5 days relative to control; assay type: functional, organism-based
Outline: (§1)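 Lettuce seeds, 25 per 50 mm Petri dish on one Whatman No. 1 filter paper, with 2.5 mL test solution in 10 mM MES pH 6 (10^-4 M, diluted to 10^-9 M). Dishes were Parafilm-sealed and kept at 25 °C in the dark. Germination was scored daily for 5 days, then root/shoot lengths were measured on plants frozen at -20 °C. Four replicates, expressed as % difference from parallel control, with Student's t-test.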

Allium cepa [2] = experiment: Effect on seed germination in Allium cepa (onion) at 10^-4 to 10^-9 M after 7 days relative to control; assay type: functional, organism-based
Outline: (§2)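 Seeds (cress 3 days, tomato 5 days, onion 7 days), 25 per 90 mm Petri dish on one Whatman No. 1 filter paper, with 5 mL test solution in 10 mM MES pH 6 (10^-4 M, diluted to 10^-9 M). Dishes were sealed and kept at 25 °C in the dark. Germination was scored daily, then root/shoot lengths were taken after freezing at -20 °C. Four replicates, expressed as % difference from control, with t-test.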

Solanum lycopersicum [3] = experiment: Effect on seed germination in Solanum lycopersicum (tomato) at 10^-4 to 10^-9 M after 5 days relative to control; assay type: functional, organism-based; outline: as §2
Lactuca sativa [4] = experiment: Inhibition of seed germination in Lactuca sativa (lettuce) at 10^-9 M after 5 days relative to control; assay type: functional; conditions: 120 h; outline: as §1
Lactuca sativa [5] = experiment: Inhibition of seed germination in Lactuca sativa (lettuce) at 10^-4 to 10^-9 M after 5 days relative to control; assay type: functional; outline: as §1
Lepidium sativum [6] = experiment: Inhibition of shoot elongation in Lepidium sativum at 10^-4 to 10^-9 M after 3 days relative to control; assay type: functional; outline: as §2
Lepidium sativum [7] = experiment: Effect on root elongation in Lepidium sativum at 10^-4 to 10^-9 M after 3 days relative to control; assay type: functional, organism-based; outline: as §2
Lepidium sativum [8] = experiment: Effect on seed germination in Lepidium sativum at 10^-4 to 10^-9 M after 3 days relative to control; assay type: functional, organism-based; outline: as §2
Allium cepa [9] = experiment: Inhibition of shoot elongation in Allium cepa (onion) at 10^-4 to 10^-9 M after 7 days relative to control; assay type: functional, organism-based; outline: as §2
Solanum lycopersicum [10] = experiment: Inhibition of shoot elongation in Solanum lycopersicum (tomato) at 10^-4 to 10^-9 M after 5 days relative to control; assay type: functional, organism-based; outline: as §2
Lactuca sativa [11] = experiment: Inhibition of shoot elongation in Lactuca sativa (lettuce) at 10^-4 to 10^-9 M after 5 days relative to control; assay type: functional, organism-based; outline: as §1
Allium cepa [12] = experiment: Stimulation of shoot elongation in Allium cepa (onion) at 10^-4 to 10^-9 M after 7 days relative to control; assay type: functional, organism-based; outline: as §2
Lactuca sativa [13] = experiment: Stimulation of shoot elongation in Lactuca sativa (lettuce) at 10^-4 to 10^-9 M after 5 days relative to control; assay type: functional, organism-based; outline: as §1
Solanum lycopersicum [14] = experiment: Stimulation of shoot elongation in Solanum lycopersicum (tomato) at 10^-4 to 10^-9 M after 5 days relative to control; assay type: functional, organism-based; outline: as §2
Allium cepa [15] = experiment: Stimulation of root elongation in Allium cepa (onion) at 10^-4 to 10^-9 M after 7 days relative to control; assay type: functional, organism-based; outline: as §2
Solanum lycopersicum [16] = experiment: Effect on root elongation in Solanum lycopersicum (tomato) at 10^-4 to 10^-9 M after 5 days relative to control; assay type: functional, organism-based; outline: as §2

Compound | Activity (Lactuca sativa [1]) | Activity (Allium cepa [2]) | Activity (Solanum lycopersicum [3]) | inhibition at 0.001 µM (Lactuca sativa [4]) [%] | inhibition (Lactuca sativa [5]) | inhibition (INH) (Lepidium sativum [6]) [%] | Activity (Lepidium sativum [7]) | Activity (Lepidium sativum [8]) | inhibition (Allium cepa [9]) | inhibition (Solanum lycopersicum [10]) | inhibition (Lactuca sativa [11]) | Activity (Allium cepa [12]) | Activity (Lactuca sativa [13]) | Activity (Solanum lycopersicum [14]) | Activity (Allium cepa [15]) | Activity (Solanum lycopersicum [16]) | inhibition (INH) (Lactuca sativa [5]) [%]
COc1cc(C[C@H]2CO[C@H](c3ccc(O)c(OC)c3)[C@H]2CO)ccc1O (racemic) [LARICIRESINOL] | inactive | inactive | inactive | 75 | Active | 30 | inactive | inactive | Active | Active | Active | Active | Active | Active | Active | inactive | 
COc1cc([C@@H]2OC[C@H]3[C@@H]2CO[C@H]3c2ccc(O)c(OC)c2)ccc1O | inactive | inactive | inactive |  |  |  |  |  | Active | Active | Active | Active | Active | Active | Active | inactive | 
COc1cc([C@H](O)[C@@H](CO)Oc2c(OC)cc([C@@H]3Oc4c(OC)cc(/C=C/CO)cc4[C@H]3CO)cc2OC)ccc1O | inactive | inactive | inactive |  | Active |  |  |  | Active | Active | Active | Active | Active | Active | Active | inactive | 
COc1cc(C[C@H]2CO[C@H](c3ccc(O[C@@H](CO)[C@@H](O)c4ccc(O)c(OC)c4)c(OC)c3)[C@H]2CO)ccc1O | inactive | inactive | inactive |  | Active |  |  |  | Active | Active | Active | Active | Active | Active | Active | inactive | 
O=C(O)CNCP(=O)(O)O | inactive |  |  |  | Active |  |  |  |  |  |  |  | Active |  |  |  | 
COc1cc([C@@H]2Oc3c(OC)cc(/C=C/CO)cc3[C@H]2CO)ccc1O [DEHYDROCONIFERYL ALCOHOL] | inactive | inactive | inactive |  |  | 30 | inactive | inactive | Active | Active | Active | Active | Active | Active | Active | inactive | 70
COc1cc([C@@H]2c3cc(O)c(OC)cc3C[C@H](CO)[C@H]2CO)ccc1O [(-)-ISOLARICIRESINOL] | inactive | inactive | inactive | 50 | Active | 30 | inactive | inactive | Active | Active | Active | Active | Active | Active | inactive | inactive | 
CCC(CC)Nc1c([N+](=O)[O-])cc(C)c(C)c1[N+](=O)[O-] | inactive |  |  |  | Active |  |  |  |  |  |  |  | Active |  |  |  | 
COc1cc(C[C@@H](CO)[C@H](CO)Cc2ccc(O)c(OC)c2)ccc1O [(+)-SECOISOLARICIRESINOL] | inactive | inactive | inactive | 50 | Active |  |  |  | Active | Active | Active | Active | Active | Active | Active | inactive | 
COc1cc(/C=C/C(=O)O)ccc1Oc1ccc(/C=C/C(=O)O)cc1OC | inactive | inactive | inactive |  |  |  |  |  | Active | Active | Active | Active | Active | Active | Active | inactive | 
COc1cc([C@H](O)[C@H](CO)Oc2c(OC)cc([C@@H]3OC[C@@H]4[C@H]3CO[C@H]4c3cc(OC)c(O[C@@H](CO)[C@@H](O)c4ccc(O)c(OC)c4)c(OC)c3)cc2OC)ccc1O | inactive | inactive | inactive |  | Active |  |  |  | Active | Active | Active | Active | Active | Active | Active | inactive | 
COc1cc([C@@H](O)[C@@H](CO)Oc2c(OC)cc(/C=C/CO)cc2OC)ccc1O | inactive | inactive | inactive |  |  |  |  |  | Active | Active | Active | Active | Active | Active | Active | inactive | 
COc1cc([C@@H](O)[C@H]2CO[C@H](c3ccc(O)c(OC)c3)[C@H]2CO)ccc1O | inactive | inactive | inactive |  |  |  |  |  | Active | Active | Active | Active | Active | Active | Active | inactive | 
COc1cc([C@H](O)[C@@H](CO)Oc2ccc(/C=C/CO)cc2OC)ccc1O (racemic) | inactive | inactive | inactive |  | Active |  |  |  | Active | Active | Active | Active | Active | Active | Active | inactive | 
